{
  "source": "ChEMBL document CHEMBL3734686",
  "about": "“Synthesis, Photophysical Properties, and Biological Evaluation of trans-Bisthioglycosylated Tetrakis(fluorophenyl)chlorin for Photodynamic Therapy” (J Med Chem, 2015)",
  "key": {"[1]": {"system": "U-251", "assay": "Photocytotoxicity against human U251 cells assessed as cell survival preincubated for 24 hrs followed by irradiation at 16 J/cm2 measured at 24 hrs by WST-8 assay", "format": "functional, cell-based", "conditions": "U-251, light or radiation study", "method_in_brief": "(§1)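 Cells (5 × 10^3/well) in DMEM with 10% FCS, 24 h at 37°C, 5% CO2; photosensitizer 1–50000 nM (1% DMSO final) for 24 h, washed, fresh medium. Irradiated with 100-W halogen lamp through λ>500 nm or λ>600 nm cutoff filter to 16 J·cm−2; WST-8 absorbance at 450 nm 24 h later, survival normalized to no-drug wells.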"}, "[2]": {"system": "Heart", "assay": "Drug uptake in BALB/c mouse heart implanted with mouse 4T1 cells assessed per gram of tissue at 0.18 mg/kg, ip after 72 hrs by HPLC-based fluorescence analysis", "format": "ADME, organism-based", "conditions": "in vivo", "method_in_brief": "(§2)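 Female BALB/c mice bearing 4T1 thigh tumours received an i.p. dose in ethanol/PEG400/H2O (2/3/5) with 0.1% DMSO, or in saline, and were kept dark until killed. Tissues were weighed (100 mg), homogenised in CH3OH/DMSO/H2O (32/8/1) and centrifuged twice at 2300×g at 4°C. Supernatants were analysed by HPLC with fluorescence detection (λex 404/λem 654 nm or λex 400/λem 666 nm). n = 3 per time point.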"}, "[3]": {"assay": "Photocytotoxicity against human U87 cells assessed as cell survival preincubated for 24 hrs followed by irradiation at 16 J/cm2 measured at 24 hrs by WST-8 assay", "format": "functional, cell-based, U-87MG ATCC", "conditions": "U-87 MG, light or radiation study", "method_in_brief": "as §1"}, "[4]": {"system": "Kidney", "assay": "Drug uptake in BALB/c mouse kidney implanted with mouse 4T1 cells assessed per gram of tissue at 0.18 mg/kg, ip after 12 hrs by HPLC-based fluorescence analysis", "format": "ADME, organism-based", "conditions": "in vivo", "method_in_brief": "as §2"}, "[5]": {"system": "Urinary bladder", "assay": "Drug uptake in BALB/c mouse bladder implanted with mouse 4T1 cells assessed per gram of tissue at 0.18 mg/kg, ip after 12 hrs by HPLC-based fluorescence analysis", "format": "ADME, organism-based", "conditions": "in vivo", "method_in_brief": "as §2"}, "[6]": {"system": "Liver", "assay": "Drug uptake in BALB/c mouse liver implanted with mouse 4T1 cells assessed per gram of tissue at 0.18 mg/kg, ip after 72 hrs by HPLC-based fluorescence analysis", "format": "ADME, organism-based", "conditions": "in vivo", "method_in_brief": "as §2"}, "[7]": {"system": "Stomach", "assay": "Drug uptake in BALB/c mouse stomach implanted with mouse 4T1 cells assessed per gram of tissue at 0.18 mg/kg, ip after 12 hrs by HPLC-based fluorescence analysis", "format": "ADME, organism-based", "conditions": "in vivo", "method_in_brief": "(§3)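 Female BALB/c mice with 4T1 cells (1 × 10^6 in HBSS) implanted in left rear thigh; single i.p. dose, 7 in ethanol/PEG400/H2O (2/3/5) with 0.1% DMSO, mono-L-aspartyl chlorin e6 in saline; kept dark until sacrifice. Tissues washed, frozen, homogenized in CH3OH/DMSO/H2O (32/8/1), centrifuged 2300×g; supernatant analysed by HPLC with fluorescence detection; three animals per time point.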"}, "[8]": {"assay": "Drug uptake in nucleus of human Hela cells at 0.5 uM preincubated for 24 hrs followed by MitoTracker Green FM addition for 30 mins by CSLM analysis", "format": "ADME, cell-based", "conditions": "0.5 h", "method_in_brief": "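HeLa cells (1 × 10^4) plated 24 h, incubated 24 h with 0.5 µM final photosensitizer (1% DMSO), washed, stained 30 min with 250 nM MitoTracker Green FM in HBSS at 37°C, fixed in 4% paraformaldehyde. Confocal imaging: red λex 488/λem 650 nm; green λex 488/λem 505–530 nm.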"}, "[9]": {"assay": "Drug uptake in BALB/c mouse large intestine implanted with mouse 4T1 cells assessed per gram of tissue at 0.18 mg/kg, ip after 72 hrs by HPLC-based fluorescence analysis", "format": "ADME, organism-based", "conditions": "in vivo", "method_in_brief": "as §2"}, "[10]": {"system": "Stomach", "assay": "Drug uptake in BALB/c mouse stomach implanted with mouse 4T1 cells assessed per gram of tissue at 0.18 mg/kg, ip after 72 hrs by HPLC-based fluorescence analysis", "format": "ADME, organism-based", "conditions": "in vivo", "method_in_brief": "as §3"}, "[11]": {"assay": "Induction of reactive oxygen generation assessed as quantum yield of singlet oxygen generation in O2 saturated D2O containing 0.1% DMSO by spectrometry", "format": "physicochemical", "method_in_brief": "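Photosensitizer in D2O with 0.1% DMSO, absorbance set to 0.4 at its excitation wavelength, oxygen-purged 1 min; singlet-oxygen luminescence recorded with NIR photomultiplier cooled to 193 K; TPPS as reference.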"}, "[12]": {"system": "Spleen", "assay": "Drug uptake in BALB/c mouse spleen implanted with mouse 4T1 cells assessed per gram of tissue at 0.18 mg/kg, ip after 6 hrs by HPLC-based fluorescence analysis", "format": "ADME, organism-based", "conditions": "in vivo", "method_in_brief": "as §3"}, "[13]": {"system": "Lung", "assay": "Drug uptake in BALB/c mouse lung implanted with mouse 4T1 cells assessed per gram of tissue at 0.18 mg/kg, ip after 24 hrs by HPLC-based fluorescence analysis", "format": "ADME, organism-based", "conditions": "in vivo", "method_in_brief": "as §2"}, "[14]": {"system": "Urinary bladder", "assay": "Drug uptake in BALB/c mouse bladder implanted with mouse 4T1 cells assessed per gram of tissue at 0.18 mg/kg, ip after 72 hrs by HPLC-based fluorescence analysis", "format": "ADME, organism-based", "conditions": "in vivo", "method_in_brief": "as §2"}, "[15]": {"system": "4T1", "assay": "Antitumor activity against mouse 4T1 cells implanted in BALB/c mouse at 0.18 mg/kg, ip assessed as tumor growth inhibition administered for 48 hrs followed by irradiation at 40 mW/cm2 for 20.1 mins measured after 5 days by Vernier calipers", "format": "functional, organism-based", "method_in_brief": "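Female BALB/c mice carried 4T1 thigh tumours (1 × 10^6 cells) of 50–60 mm3. They were dosed i.p. at 250–31.25 nmol·kg−1 in ethanol/PEG400/H2O (2/3/5) containing 0.1% DMSO and kept dark. At 48 h the tumour was irradiated with a 100-W halogen lamp at 40 mW·cm−2 for 20.1 min. Tumour size was measured daily by caliper as length × width²/2 and normalised to day 0.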"}, "[16]": {"system": "Lung", "assay": "Drug uptake in BALB/c mouse lung implanted with mouse 4T1 cells assessed per gram of tissue at 0.18 mg/kg, ip after 12 hrs by HPLC-based fluorescence analysis", "format": "ADME, organism-based", "conditions": "in vivo", "method_in_brief": "as §2"}, "[17]": {"system": "Spleen", "assay": "Drug uptake in BALB/c mouse spleen implanted with mouse 4T1 cells assessed per gram of tissue at 0.18 mg/kg, ip after 24 hrs by HPLC-based fluorescence analysis", "format": "ADME, organism-based", "conditions": "in vivo", "method_in_brief": "as §3"}, "[18]": {"system": "Urinary bladder", "assay": "Drug uptake in BALB/c mouse bladder implanted with mouse 4T1 cells assessed per gram of tissue at 0.18 mg/kg, ip after 24 hrs by HPLC-based fluorescence analysis", "format": "ADME, organism-based", "conditions": "in vivo", "method_in_brief": "as §2"}, "[19]": {"system": "HeLa", "assay": "Drug uptake in human HeLa cells at 0.1 uM after 24 hrs by spectrophotometrical analysis", "format": "ADME, cell-based", "method_in_brief": "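HeLa cells (2.5 × 10^6/well) in DMEM with 10% FCS, preincubated 24 h at 37°C; photosensitizer added to 0.1 µM final (1% DMSO) for 24 h, two wells each. Cells washed twice with PBS, lysed in DMSO, Soret-band absorbance read against DMSO calibration; mean of three replicate experiments.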"}, "[20]": {"assay": "Drug uptake in BALB/c mouse small intestine implanted with mouse 4T1 cells assessed per gram of tissue at 0.18 mg/kg, ip after 24 hrs by HPLC-based fluorescence analysis", "format": "ADME, organism-based", "conditions": "in vivo", "method_in_brief": "as §3"}, "[21]": {"system": "Kidney", "assay": "Drug uptake in BALB/c mouse kidney implanted with mouse 4T1 cells assessed per gram of tissue at 0.18 mg/kg, ip after 48 hrs by HPLC-based fluorescence analysis", "format": "ADME, organism-based", "conditions": "in vivo", "method_in_brief": "as §2"}, "[22]": {"system": "Spleen", "assay": "Drug uptake in BALB/c mouse spleen implanted with mouse 4T1 cells assessed per gram of tissue at 0.18 mg/kg, ip after 48 hrs by HPLC-based fluorescence analysis", "format": "ADME, organism-based", "conditions": "in vivo", "method_in_brief": "as §3"}},
  "note": "pEC50: −log10 of the molar value. Activity calls are given as the source filed them.",
  "data": [
    {"molecule": "CN1CC2C3=N/C(=C(/c4c(F)c(F)c(S[C@@H]5O[C@H](CO)[C@@H](O)[C@H](O)[C@H]5O)c(F)c4F)C4=N/C(=C(/c5c(F)c(F)c(F)c(F)c5F)c5ccc([nH]5)/C(c5c(F)c(F)c(S[C@@H]6O[C@H](CO)[C@@H](O)[C@H](O)[C@H]6O)c(F)c5F)=C5/C=CC(=N5)C3c3c(F)c(F)c(F)c(F)c3F)C=C4)C2C1", "note": "(some centres not stated)", "values": [
      {"measurement": "pEC50", "setting": "[1]", "result": 9.30},
      {"measurement": "Drug uptake", "setting": "[2]", "result": 3.3, "unit": "ng"},
      {"measurement": "pEC50", "setting": "[3]", "result": 10.00},
      {"measurement": "Drug uptake", "setting": "[4]", "result": 25, "unit": "ng"},
      {"measurement": "Drug uptake", "setting": "[5]", "result": 95, "unit": "ng/g"},
      {"measurement": "Drug uptake", "setting": "[6]", "result": 14, "unit": "ng"},
      {"measurement": "Drug uptake", "setting": "[7]", "result": 20, "unit": "ng/g"},
      {"measurement": "Drug uptake", "setting": "[8]", "result": "Not Active"},
      {"measurement": "Drug uptake", "setting": "[9]", "result": 7, "unit": "ng/g"},
      {"measurement": "Drug uptake", "setting": "[10]", "result": 7, "unit": "ng"},
      {"measurement": "Activity", "setting": "[11]", "result": 0.25},
      {"measurement": "Drug uptake", "setting": "[12]", "result": 90, "unit": "ng/g"},
      {"measurement": "Drug uptake", "setting": "[13]", "result": 29, "unit": "ng/g"},
      {"measurement": "Drug uptake", "setting": "[14]", "result": 8, "unit": "ng"},
      {"measurement": "Activity", "setting": "[15]", "result": "Active"},
      {"measurement": "Drug uptake", "setting": "[16]", "result": 30, "unit": "ng"},
      {"measurement": "Drug uptake", "setting": "[17]", "result": 58, "unit": "ng"},
      {"measurement": "Drug uptake", "setting": "[18]", "result": 77, "unit": "ng"},
      {"measurement": "Drug uptake", "setting": "[19]", "result": "Active"},
      {"measurement": "Drug uptake", "setting": "[20]", "result": 39, "unit": "ng/g"},
      {"measurement": "Drug uptake", "setting": "[21]", "result": 5, "unit": "ng"},
      {"measurement": "Drug uptake", "setting": "[22]", "result": 14, "unit": "ng"}
    ]}
  ]
}
